In ChEMBL document CHEMBL5360543, “Designed multiple ligands for the treatment of type 2 diabetes mellitus and its complications: Discovery of (5-arylidene-4-oxo-2-thioxothiazolidin-3-yl)alkanoic acids active as novel dual-targeted PTP1B/AKR1B1 inhibitors” (Eur J Med Chem, 2023):
Active and inactive are the calls of the source. The rule behind the calls is not given here.

Key:
[1] = target: T1, Tyrosine-protein phosphatase non-receptor type 1 (Homo sapiens, UniProt P18031); test: Non-competitive inhibition of N-terminal polyHis-tagged human PTP1B1 (1 to 303 residues) expressed in Escherichia coli BL21(DE3)pLysS assessed as apparent dissociation constant for ESI complex using pNPP as substrate by Lineweaver-Burk plot analysis
T1 sequence (P18031 whole entry): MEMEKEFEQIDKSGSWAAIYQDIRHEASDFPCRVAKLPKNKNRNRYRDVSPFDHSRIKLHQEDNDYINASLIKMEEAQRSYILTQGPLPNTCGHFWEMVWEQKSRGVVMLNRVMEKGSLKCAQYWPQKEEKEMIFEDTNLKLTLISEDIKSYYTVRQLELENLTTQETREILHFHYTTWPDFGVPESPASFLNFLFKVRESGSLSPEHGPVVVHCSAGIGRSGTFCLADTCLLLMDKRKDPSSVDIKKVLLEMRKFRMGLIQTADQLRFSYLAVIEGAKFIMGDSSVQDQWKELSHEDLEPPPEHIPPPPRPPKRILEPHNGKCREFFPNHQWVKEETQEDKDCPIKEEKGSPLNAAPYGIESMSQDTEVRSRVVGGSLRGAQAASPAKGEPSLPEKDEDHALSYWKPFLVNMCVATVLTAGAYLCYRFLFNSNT
Summary of the method: (§1)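 PTP1B initial pNPP hydrolysis rates measured at seven pNPP concentrations (0.5–25 mM) and at least three inhibitor concentrations, in triplicate. Data fitted to Michaelis–Menten; KM and Vmax dependence on inhibitor analysed by Lineweaver–Burk plots.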

[2] = target: T1, Tyrosine-protein phosphatase non-receptor type 1; test: Non-competitive inhibition of N-terminal polyHis-tagged human PTP1B1 (1 to 303 residues) expressed in Escherichia coli BL21(DE3)pLysS assessed as apparent dissociation constant for EI complex using pNPP as substrate by Lineweaver-Burk plot analysis; summary of the method: as §1
[3] = target: T2, Aldo-keto reductase family 1 member B1 (Homo sapiens, UniProt P15121); test: Ratio of Ki for human recombinant AKR1B1 expressed in Escherichia coli BL21(DE3)pLysS assessed as apparent dissociation constant for EI complex to Ki for human recombinant AKR1B1 expressed in Escherichia coli BL21(DE3)pLysS assessed as apparent dissociation constant for ESI complex
Summary of the method: (§2)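 AKR1B1 rates measured at varied L-idose concentrations with and without several inhibitor concentrations, then Lineweaver–Burk analysis. […] Tight binders fitted with the Morrison equation, KM for L-idose taken as 3.8 mM. At least three independent experiments.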

C2C12 [4] = test: Effect on total Akt protein expression in mouse C2C12 cells at 20 uM incubated for 15 mins by SDS-PAGE analysis; format: functional, cell-based
Summary of the method: (§3)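 C2C12 cells starved 24 h, then given 10 nM insulin, 20 µM compound, or both, for 15 min. Washed in cold PBS, lysed in 1X Laemmli buffer, run on SDS-PAGE, blotted to PVDF. Probed with antibodies to phospho-Akt and total Akt, with actin as loading control. Bands quantified; triplicate, mean ± SD (n = 3).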

[5] = target: T3, Tyrosine-protein phosphatase non-receptor type 1 (Mus musculus) (UniProt P35821); test: Inhibition of PTP1B in mouse C2C12 cells assessed as potentiation of insulin-induced Akt phosphorylation by measuring increase in ratio of pAkt to Akt at 20 uM treated for 15 mins in presence of insulin by western blot analysis; format: cell-based; summary of the method: as §3
T3 sequence (whole entry): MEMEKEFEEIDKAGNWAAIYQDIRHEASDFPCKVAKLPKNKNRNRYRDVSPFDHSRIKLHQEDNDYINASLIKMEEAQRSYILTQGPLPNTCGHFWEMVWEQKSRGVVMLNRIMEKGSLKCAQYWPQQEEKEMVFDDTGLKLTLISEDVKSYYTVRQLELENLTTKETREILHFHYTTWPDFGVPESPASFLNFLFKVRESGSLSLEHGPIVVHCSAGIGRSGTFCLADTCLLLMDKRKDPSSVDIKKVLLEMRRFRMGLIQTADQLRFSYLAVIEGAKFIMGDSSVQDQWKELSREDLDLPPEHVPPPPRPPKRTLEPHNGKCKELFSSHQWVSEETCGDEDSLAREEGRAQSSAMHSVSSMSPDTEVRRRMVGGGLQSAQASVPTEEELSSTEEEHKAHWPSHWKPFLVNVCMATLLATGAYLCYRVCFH

[6] = target: T2, Aldo-keto reductase family 1 member B1; test: Inhibition of AKR1B1 in human HLE cells assessed as inhibition of glucose-induced sorbitol accumulation at 2 uM incubated for 24 hrs in presence of glucose; format: cell-based
Summary of the method: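 HLE cells held 24 h in 75 mM D-glucose with or without 2 µM compound; 10 µM sorbinil as reference. Lysates from freeze/thaw and 10,000 × g spin were treated with perchloric acid and neutralized with KOH. Sorbitol assayed and expressed as nmol/mg protein (Bradford). Mean ± SEM of six measurements; one-way ANOVA with Tukey.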

HLE = test: Cytotoxicity against human HLE cells assessed as reduction in cell viability at 2 uM incubated for 24 to 48 hrs by MTT assay; format: toxicity, cell-based; conditions: time 24-48 hrs
Summary of the method: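 HLE lens epithelial B3 cells in MEM with 20% FBS at 37 °C, exposed 24 and 48 h to compound in 0.05% DMSO. Then 1 h in MTT 0.5 mg/mL in phosphate buffer pH 7.4, formazan dissolved in 0.04 N HCl/isopropanol, absorbance 563 nm. Mean ± SEM of eleven independent measurements; Student's t test versus untreated cells.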

C2C12 [7] = test: Effect on total Akt protein expression in mouse C2C12 cells at 20 uM incubated for 15 mins in presence of insulin by SDS-PAGE analysis; format: functional, cell-based; summary of the method: as §3
C2C12 [8] = test: Cytotoxicity against mouse C2C12 cells assessed as reduction in cell viability at 20 uM incubated for 24 hrs by MTT assay; format: toxicity, cell-based; conditions: c2c12, 24 h
Summary of the method: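 C2C12 myoblasts were differentiated for 96 h in DMEM with 2% horse serum, then held 24 h in complete medium with 20 µM compound, DMSO vehicle as control. MTT 0.5 mg/mL was added, cells lysed in DMSO, absorbance read, and values normalized to vehicle. Quadruplicate, mean ± SD (n = 4).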

[9] = target: T2, Aldo-keto reductase family 1 member B1; test: Inhibition of human recombinant AKR1B1 expressed in Escherichia coli BL21(DE3)pLysS using L-idose as substrate by NADPH oxidation based absorbance analysis
[10] = target: T4, Tyrosine-protein phosphatase non-receptor type 2 (Homo sapiens, UniProt P17706); test: Inhibition of N-terminal polyHis-tagged human recombinant TC-PTPb (1 to 415 residues) expressed in Escherichia coli BL21(DE3)pLysS
T4 sequence (P17706 whole entry): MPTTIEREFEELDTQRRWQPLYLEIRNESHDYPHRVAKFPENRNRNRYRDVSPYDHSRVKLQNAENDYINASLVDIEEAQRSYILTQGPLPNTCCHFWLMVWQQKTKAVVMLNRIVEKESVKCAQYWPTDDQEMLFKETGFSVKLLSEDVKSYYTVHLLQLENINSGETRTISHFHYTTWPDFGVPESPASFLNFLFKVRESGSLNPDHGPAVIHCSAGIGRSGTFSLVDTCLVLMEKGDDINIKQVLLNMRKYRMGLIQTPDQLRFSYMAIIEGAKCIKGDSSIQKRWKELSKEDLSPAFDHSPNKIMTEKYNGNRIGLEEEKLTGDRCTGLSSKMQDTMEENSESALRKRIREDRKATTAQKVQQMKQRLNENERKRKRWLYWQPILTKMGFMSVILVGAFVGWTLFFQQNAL

[11] = target: T5, Tyrosine-protein phosphatase non-receptor type 1 (Homo sapiens) (UniProt P18031); test: Reversible inhibition of N-terminal polyHis-tagged human PTP1B1 (1 to 303 residues) expressed in Escherichia coli BL21(DE3)pLysS using pNPP as substrate pretreated with enzyme for 60 mins followed by 400-fold dilution with buffer containing substrate and measured after 15 mins by spectrophotometric analysis; conditions: time 75.0 min
T5 sequence (whole entry): T1 sequence (P18031 whole entry)
Summary of the method: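 PTP1B incubated 60 min at 37 °C with saturating inhibitor, then diluted 400-fold into assay buffer containing 2.5 mM pNPP. Stopped after 15 min with 0.2 M KOH; absorbance read at 400 nm. Normalized to enzyme diluted with DMSO; mean ± SEM (n = 3).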

C2C12 [12] = test: Insulin-mimetic activity in mouse C2C12 cells assessed as stimulation of 2-NBDG uptake at 20 uM pretreated with compound for 15 mins followed by 2-NBDG addition and measured after 3 hrs by flow cytometry; format: functional, cell-based; conditions: time 195.0 min
Summary of the method: (§4)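 C2C12 cells serum-starved 24 h, then 15 min with 10 nM insulin, 20 µM compound, or both. Washed, then 3 h in starvation medium containing 40 µM 2-NBDG. Trypsinized, washed, and fluorescence measured by flow cytometry. Quadruplicate; mean fluorescence ± SD.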

[13] = target: T2, Aldo-keto reductase family 1 member B1; test: Mixed non-competitive inhibition of human recombinant AKR1B1 expressed in Escherichia coli BL21(DE3)pLysS assessed as apparent dissociation constant for EI complex using L-idose as substrate by secondary plot analysis; summary of the method: as §2
[14] = target: T1, Tyrosine-protein phosphatase non-receptor type 1; test: Inhibition of N-terminal polyHis-tagged human PTP1B1 (1 to 303 residues) expressed in Escherichia coli BL21(DE3)pLysS using pNPP as substrate by spectrophotometric analysis
Summary of the method: (§5)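 His-tagged human PTP1B (1–303) from E. coli BL21(DE3)pLysS, assayed in 0.075 M β,β-dimethylglutarate pH 7.0 with 1 mM EDTA, 0.1 mM DTT and pNPP. Reaction stopped with 0.1 M KOH; p-nitrophenol read at 400 nm. IC50 from 15–16 inhibitor concentrations in triplicate, normalized to control, fitted by nonlinear regression. Single-point residual activity at 5 µM.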

C2C12 [15] = test: Insulin-mimetic activity in mouse C2C12 cells assessed as stimulation of 2-NBDG uptake at 20 uM pretreated with compound and insulin for 15 mins followed by 2-NBDG addition and measured after 3 hrs by flow cytometry; format: functional, cell-based; conditions: time 195.0 min; summary of the method: as §4
[16] = target: T3, Tyrosine-protein phosphatase non-receptor type 1 (Mus musculus); test: Inhibition of PTP1B in mouse C2C12 cells assessed as increase in Akt phosphorylation by measuring increase in ratio of pAkt to Akt at 20 uM treated for 15 mins by western blot analysis; format: cell-based; summary of the method: as §3
[17] = target: T2, Aldo-keto reductase family 1 member B1; test: Mixed non-competitive inhibition of human recombinant AKR1B1 expressed in Escherichia coli BL21(DE3)pLysS assessed as apparent dissociation constant for ESI complex using L-idose as substrate by secondary plot analysis; summary of the method: as §2
[18] = target: T2, Aldo-keto reductase family 1 member B1; test: Reversible inhibition of human recombinant AKR1B1 expressed in Escherichia coli BL21(DE3)pLysS assessed as recovery of enzyme activity using L-idose as substrate measured after extensive dialysis by NADPH oxidation based absorbance analysis; set-up: scale not given: the % may be the effect or the level left
[19] = target: T5, Tyrosine-protein phosphatase non-receptor type 1 (Homo sapiens); test: Inhibition of N-terminal polyHis-tagged human PTP1B1 (1 to 303 residues) expressed in Escherichia coli BL21(DE3)pLysS assessed as enzyme residual activity using pNPP as substrate at 5 uM by spectrophotometric analysis; summary of the method: as §5
[20] = target: T1, Tyrosine-protein phosphatase non-receptor type 1; test: Mixed non-competitive inhibition of N-terminal polyHis-tagged human PTP1B1 (1 to 303 residues) expressed in Escherichia coli BL21(DE3)pLysS assessed as apparent dissociation constant for EI complex using pNPP as substrate by Lineweaver-Burk plot analysis; summary of the method: as §1
[21] = target: T1, Tyrosine-protein phosphatase non-receptor type 1; test: Mixed non-competitive inhibition of N-terminal polyHis-tagged human PTP1B1 (1 to 303 residues) expressed in Escherichia coli BL21(DE3)pLysS assessed as apparent dissociation constant for ESI complex using pNPP as substrate by Lineweaver-Burk plot analysis; summary of the method: as §1

Row | SMILES | inhibition [5] | IC50 [9] | IC50 [10] | inhibition [11] | IC50 [14] | inhibition [16] | Activity [19] | Activity (C2C12 [8]) | also measured
1 | O=C(O)CCN1C(=O)/C(=C/c2ccc(OCCCOc3ccccc3)cc2)SC1=S | – | 3.9 µM | – | – | – | – | 74.4% | – | –
2 | O=C(O)CCN1C(=O)/C(=C/c2cccc(OCCCc3ccccc3)c2)SC1=S | – | 1.2 µM | – | – | – | – | 67.6% | – | –
3 | O=C(O)CCN1C(=O)/C(=C/c2ccc(OCCCCc3ccccc3)cc2)SC1=S | Active | 60.7 µM | 9.1 µM | Active | 2.9 µM | Active | – | Non-Toxic | Ki [20]: 0.6 µM; Ki [21]: 2.4 µM
4 | O=C(O)CN1C(=O)/C(=C/c2ccc(OCCCc3ccccc3)cc2)SC1=S | – | 0.26 µM | – | – | – | – | 79% | – | –

Now those with a lower IC50 [9], led by results:

Row | inhibition [5] | IC50 [9] | IC50 [10] | inhibition [11] | IC50 [14] | inhibition [16] | Activity [19] | SMILES | Activity (C2C12 [8]) | also measured
5 | – | 0.22 µM | – | – | – | – | 87.6% | O=C(O)CN1C(=O)/C(=C/c2ccc(OCCCOc3ccccc3)cc2)SC1=S | – | –
6 | Active | 0.06 µM | 9 µM | Active | 4.3 µM | Active | – | O=C(O)CN1C(=O)/C(=C/c2cccc(OCCCCc3ccccc3)c2)SC1=S | Non-Toxic | Ki [1]: 4.3 µM; Ki [2]: 4.6 µM; Ratio Ki [3]: 2; Activity (C2C12 [4]): inactive; inhibition [6]: Active; Activity (HLE): Non-Toxic; Activity (C2C12 [7]): inactive; Activity (C2C12 [12]): Active; Ki [13]: 0.08 µM; Activity (C2C12 [15]): Active; Ki [17]: 0.03 µM; Activity [18]: > 90%
